Each block holds one substance with its values, some of them ahead of it.
Assays:
[1] = target: T1, kB1R (Homo sapiens, UniProt P46663); assay: [3H]DAKD binding and endocytosis assay, cell surface kB1R, HEK293 cells; conditions: HEK cells stably expressing kB1R and kB2R; 10 min, 37 °C (DAKD 1 μM), no acid wash; 4 nM [3H]DAKD 90 min on ice; n=3
T1 sequence (P46663 1-353): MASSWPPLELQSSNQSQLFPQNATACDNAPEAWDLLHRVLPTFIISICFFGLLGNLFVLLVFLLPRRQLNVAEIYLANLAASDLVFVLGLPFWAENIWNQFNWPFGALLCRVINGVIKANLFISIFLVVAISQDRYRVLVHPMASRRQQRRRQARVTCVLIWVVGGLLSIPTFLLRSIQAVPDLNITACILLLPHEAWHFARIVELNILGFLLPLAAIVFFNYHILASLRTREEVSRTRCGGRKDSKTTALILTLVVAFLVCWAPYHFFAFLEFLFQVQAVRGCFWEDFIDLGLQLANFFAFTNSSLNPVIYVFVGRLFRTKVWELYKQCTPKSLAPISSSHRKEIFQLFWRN
Outline: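 Confluent monolayers were rinsed three times in warm PBS and exposed to unlabelled agonist or vehicle (PBS). They were washed with ice-cold PBS, and binding was then done on ice. Cells were washed three times in cold PBS, lysed in 0.2 M NaOH and counted by scintillation. Total binding was taken as label bound in cells given PBS alone.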

[2] = system: GPCRs coupled with Gαq (LPA); assay: Intracellular Ca2+ response to LPA, HEK cells; format: cell-based, human
Outline: (§1)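 Cross-desensitization in HEK293 cells stably expressing kB1R, loaded with fura-2 (2 μM, 60 min, 37 °C) on polylysine coverslips. Cells were given thrombin or LPA followed by kB1R agonist, or kB1R agonist first and then thrombin or LPA. [Ca²⁺]i was read as 510 nm emission at 340/380 nm excitation.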

[3] = target: T1, kB1R; assay: Intracellular Ca2+ response; format: cell-based; conditions: for effect of pre-stimulation on kB1R response: kB1R expressing cells, discussion summary
Outline: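 Receptor-expressing HEK cells were grown to 80% confluence on polylysine-coated glass coverslips. They were loaded with 2 μM fura-2/AM for 60 min at 37 °C. For pre-stimulation, cells received vehicle or a kinin agonist (e.g. 1 μM BK) for 10 min, then a kB1R agonist. The [Ca²⁺]i rise was quantified as area under the curve and plotted against log dose; n=3, mean ± SE.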

[4] = system: protease activated receptor; assay: Intracellular Ca2+ response to thrombin, HEK cells; format: cell-based, human
Outline: as §1

[5] = target: T2, kB2R (Homo sapiens, UniProt P30411); assay: Intracellular Ca2+ response; format: cell-based; conditions: HEK cells stably expressing kB1R and kB2R; first 1 μM DAKD, then 1 μM KD
T2 sequence (P30411 1-391): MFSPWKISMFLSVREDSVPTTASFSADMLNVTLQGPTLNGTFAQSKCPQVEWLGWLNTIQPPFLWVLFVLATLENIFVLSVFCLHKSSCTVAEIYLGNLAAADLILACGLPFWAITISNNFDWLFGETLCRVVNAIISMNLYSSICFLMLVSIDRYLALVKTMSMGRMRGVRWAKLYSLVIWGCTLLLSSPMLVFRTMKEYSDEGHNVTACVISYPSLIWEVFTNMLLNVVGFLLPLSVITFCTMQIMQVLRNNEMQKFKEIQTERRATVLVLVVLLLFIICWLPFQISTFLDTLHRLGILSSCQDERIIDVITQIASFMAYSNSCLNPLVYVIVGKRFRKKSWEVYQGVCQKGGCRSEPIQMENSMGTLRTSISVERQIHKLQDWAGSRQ

[6] = target: T1, kB1R; assay: [3H]Arachidonic acid release, kB1R-mediated, cells co-expressing kB1R and kB2R; format: cell-based; conditions: stably co-expressing HEK cells (so in the source); 1 μM
Outline: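 Cells at ~80% confluence were labelled for 18–24 h in growth medium with 0.1% FBS and 1 μCi/ml [³H]arachidonic acid. They were washed three times in HAM's/F12 buffer (HEPES, NaHCO₃, 0.1% fat-free BSA), then incubated with agonist in that buffer at 37 °C. Released label in the collected medium was counted by liquid scintillation.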

[7] = system: human lung microvascular endothelial cells (HLMVEC); assay: Transendothelial electrical resistance; format: cell-based; conditions: cytokine-treated HLMVEC; 100 nM; BK in the presence of MGTA; n = 4
Outline: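 Primary HLMVEC (passage 3–6) were grown to confluence on gold electrodes coated with 10 μg/ml fibronectin. Cells were cytokine-primed for 16 h with IL-1β plus 100 U/ml IFN-γ, then moved to EBM-2 with 1% FBS for 1 h and impedance-monitored (ECIS) until baseline was stable. BK samples were pretreated with 40 μM MGTA. Cells received ±100 nM BK for 10 min, then 100 nM DAKD or vehicle, with or without 200 μM pyrogallol; TER recorded.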

[8] = target: T1, kB1R; assay: Phosphoinositide turnover; format: cell-based; conditions: stably co-expressing HEK cells; 1 μM
[9] = HEK cells stably expressing kB1R or kB2R
[10] = HEK cells stably expressing kB1R

inhibition of [3H]-DAKD binding, without acid washing [1]: ~ 80%
Substance: des-Arg^9 -HOE-140 [des-Arg-HOE140]

effect of LPA on kB1R response to subsequent DAKD [3, 10]: did not decrease the kB1R response | effect of pre-stimulation on kB1R response [3]: did not reduce the kB1R response
Substance: lysophosphatidic acid [LPA]
increase in [Ca2+]i by LPA ([2]; HEK cells expressing kB1R): relatively lower calcium response than thrombin | cross-desensitization between kB1R, kB2R and LPA [2, 9]: Lack of cross-desensitization

effect of thrombin on increase in [Ca2+]i induced by subsequent DABK (1 μM) [3, 10]: did not inhibit the increase in [Ca^2+]i | effect of pre-stimulation on kB1R response [3]: did not reduce the kB1R response
Substance: thrombin
increase in [Ca2+]i by thrombin [4, 10]: large increase in [Ca^2+]i | cross-desensitization between kB1R, kB2R and thrombin [4, 9]: Lack of cross-desensitization

calcium response to 1 μM KD added after pre-stimulation with kB1R agonist [5]: second robust increase | arachidonic acid release response [6]: responded robustly | inhibition of [3H]-DAKD binding, without acid washing [1]: ~ 80% | IP3 turnover response [8]: responded robustly
Substance: des-Arg^10-kallidin [DAKD]
effect of kB1R agonist on calcium response to subsequent LPA [2, 10]: did not reduce the calcium response | increase in TER [7]: substantial and prolonged
